Experimental data as given in ChEMBL document CHEMBL1157552, “Antimalarial and antitubercular nostocarboline and eudistomin derivatives: synthesis, in vitro and in vivo biological evaluation” (Bioorg Med Chem, 2010).
pIC50: −log10 of the molar value.

test system: Mycolicibacterium smegmatis; assay: Antitubercular activity against Mycobacterium smegmatis mc2 155; format: functional; settings: str. MC2 155

SMILES | MIC99
Clc1ccc2[nH]c3c[n+](C/C=C\C[n+]4ccc5c(c4)[nH]c4ccc(Cl)cc45)ccc3c2c1.[Cl-].[Cl-] | > 188 µM

test system: L6; assay: Cytotoxicity against rat L6 cells; format: cell-based; settings: not given

SMILES | pIC50
C[n+]1ccc2c(c1)[nH]c1ccc(Br)cc12.[I-] | 4.06
Brc1ccc2[nH]c3c[n+](Cc4ccc5ccccc5c4)ccc3c2c1 | 5.29
COC(=O)CCC[n+]1ccc2c(c1)[nH]c1ccc(Cl)cc12 | 3.68
CC[n+]1ccc2c(c1)[nH]c1ccc(Cl)cc12.[I-] | 3.95
C=CC[n+]1ccc2c(c1)[nH]c1ccc(Br)cc12.[Br-] | 3.88
Brc1cccc2c1[nH]c1c[n+](Cc3ccccc3)ccc12 | 4.54
C=CC[n+]1ccc2c(c1)[nH]c1c(Br)cccc12 | 3.95
CC[n+]1ccc2c(c1)[nH]c1ccc(Br)cc12.[I-] | 4.10
COC(=O)CCC[n+]1ccc2c(c1)[nH]c1ccc(Br)cc12 | 3.79

test system: Trypanosoma brucei rhodesiense; assay: Antiparasitic activity against Trypanosoma brucei rhodesiense STIB 900; format: functional, organism-based; settings: not given
How it was run: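 Tested against bloodstream forms of STIB 900.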

SMILES | pIC50
C[n+]1ccc2c(c1)[nH]c1ccc(Br)cc12.[I-] | 4.33
Brc1ccc2[nH]c3c[n+](Cc4ccc5ccccc5c4)ccc3c2c1 | 5.39
COC(=O)CCC[n+]1ccc2c(c1)[nH]c1ccc(Cl)cc12 | 3.98
CC[n+]1ccc2c(c1)[nH]c1ccc(Cl)cc12.[I-] | 4.43
C=CC[n+]1ccc2c(c1)[nH]c1ccc(Br)cc12.[Br-] | 4.76
Brc1cccc2c1[nH]c1c[n+](Cc3ccccc3)ccc12 | 5.15
C=CC[n+]1ccc2c(c1)[nH]c1c(Br)cccc12 | 4.58
CC[n+]1ccc2c(c1)[nH]c1ccc(Br)cc12.[I-] | 4.58
COC(=O)CCC[n+]1ccc2c(c1)[nH]c1ccc(Br)cc12 | 3.95

test system: not listed separately; assay: Selectivity ratio of IC50 for rat L6 cells to IC50 for Plasmodium falciparum K1; format: ADME, cell-based; settings: L6 cells (cytotoxicity) versus Plasmodium falciparum K1, read-out: Ratio IC50

SMILES | selectivity ratio
C[n+]1ccc2c(c1)[nH]c1ccc(Br)cc12.[I-] | 4780
Brc1ccc2[nH]c3c[n+](Cc4ccc5ccccc5c4)ccc3c2c1 | 11
COC(=O)CCC[n+]1ccc2c(c1)[nH]c1ccc(Cl)cc12 | 66
CC[n+]1ccc2c(c1)[nH]c1ccc(Cl)cc12.[I-] | 250
C=CC[n+]1ccc2c(c1)[nH]c1ccc(Br)cc12.[Br-] | 266
Brc1cccc2c1[nH]c1c[n+](Cc3ccccc3)ccc12 | 11
C=CC[n+]1ccc2c(c1)[nH]c1c(Br)cccc12 | 17
CC[n+]1ccc2c(c1)[nH]c1ccc(Br)cc12.[I-] | 2440
COC(=O)CCC[n+]1ccc2c(c1)[nH]c1ccc(Br)cc12 | 70

test system: Plasmodium berghei; assay: Antiparasitic activity against Plasmodium berghei infected in mice (Mus musculus) assessed as reduction of parasitaemia at 50 mg/kg, intraperitoneally administered 4, 24, 48, 72 hrs post infection measured 24 hrs of last treatment on day 4 relative to control; format: functional; design: scale not given: the % may be the effect or the level left; settings: route intraperitoneal
How it was run: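 Compounds formulated in DMSO/water and given i.p. at 50 mg/kg, 4 doses, to P. berghei-infected mice. Parasitaemia measured by FACS on day 4 post infection, 24 h after the last dose. Activity is the difference in mean % parasitaemia between control (n = 5 mice) and treated groups, as % of control. Mean survival time was also recorded.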

SMILES | Activity
C[n+]1ccc2c(c1)[nH]c1ccc(Br)cc12.[I-] | 0%
CC[n+]1ccc2c(c1)[nH]c1ccc(Cl)cc12.[I-] | 15.36%
C=CC[n+]1ccc2c(c1)[nH]c1ccc(Br)cc12.[Br-] | 3.57%
CC[n+]1ccc2c(c1)[nH]c1ccc(Br)cc12.[I-] | 13.25%
Clc1ccc2[nH]c3c[n+](C/C=C\C[n+]4ccc5c(c4)[nH]c4ccc(Cl)cc45)ccc3c2c1.[Cl-].[Cl-] | 11.53%

test system: Corynebacterium glutamicum; assay: Antitubercular activity against Corynebacterium glutamicum ATCC 13032; format: functional; settings: not given
How it was run: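 Grown in 7H9 medium; susceptibility determined by resazurin reduction. MIC99 is the lowest drug concentration preventing growth of 99% of cells.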

SMILES | MIC99
Clc1ccc2[nH]c3c[n+](C/C=C\C[n+]4ccc5c(c4)[nH]c4ccc(Cl)cc45)ccc3c2c1.[Cl-].[Cl-] | 5 µM

test system: Plasmodium falciparum; assay: Antiparasitic activity against Plasmodium falciparum K1; format: functional, organism-based; settings: not given
How it was run: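 Tested against erythrocytic stages of the K1 strain.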

SMILES | pIC50
C[n+]1ccc2c(c1)[nH]c1ccc(Br)cc12.[I-] | 7.74
Brc1ccc2[nH]c3c[n+](Cc4ccc5ccccc5c4)ccc3c2c1 | 6.32
COC(=O)CCC[n+]1ccc2c(c1)[nH]c1ccc(Cl)cc12 | 5.50
CC[n+]1ccc2c(c1)[nH]c1ccc(Cl)cc12.[I-] | 6.34
C=CC[n+]1ccc2c(c1)[nH]c1ccc(Br)cc12.[Br-] | 6.31
Brc1cccc2c1[nH]c1c[n+](Cc3ccccc3)ccc12 | 5.59
C=CC[n+]1ccc2c(c1)[nH]c1c(Br)cccc12 | 5.17
CC[n+]1ccc2c(c1)[nH]c1ccc(Br)cc12.[I-] | 7.49
COC(=O)CCC[n+]1ccc2c(c1)[nH]c1ccc(Br)cc12 | 5.63

test system: Mycobacterium tuberculosis; assay: Antitubercular activity against Mycobacterium tuberculosis H37Rv; format: functional; settings: not given

SMILES | MIC99
Clc1ccc2[nH]c3c[n+](C/C=C\C[n+]4ccc5c(c4)[nH]c4ccc(Cl)cc45)ccc3c2c1.[Cl-].[Cl-] | 9 µM

test system: Trypanosoma cruzi; assay: Antiparasitic activity against Trypanosoma cruzi Tulahuen C2C4; format: functional, organism-based; settings: not given
How it was run: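 Tested against Tulahuen C2C4 amastigotes grown in L6 rat skeletal myoblasts.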

SMILES | pIC50
C[n+]1ccc2c(c1)[nH]c1ccc(Br)cc12.[I-] | 3.88
Brc1ccc2[nH]c3c[n+](Cc4ccc5ccccc5c4)ccc3c2c1 | 5.12
COC(=O)CCC[n+]1ccc2c(c1)[nH]c1ccc(Cl)cc12 | 3.94
CC[n+]1ccc2c(c1)[nH]c1ccc(Cl)cc12.[I-] | 4.00
C=CC[n+]1ccc2c(c1)[nH]c1ccc(Br)cc12.[Br-] | 4.06
Brc1cccc2c1[nH]c1c[n+](Cc3ccccc3)ccc12 | 4.37
C=CC[n+]1ccc2c(c1)[nH]c1c(Br)cccc12 | 3.81
CC[n+]1ccc2c(c1)[nH]c1ccc(Br)cc12.[I-] | 4.04
COC(=O)CCC[n+]1ccc2c(c1)[nH]c1ccc(Br)cc12 | 4.19

test system: Leishmania donovani; assay: Antiparasitic activity against Leishmania donovani MHOM-ET-67/L82 axenic amastigotes; format: functional, organism-based; settings: not given

SMILES | pIC50
C[n+]1ccc2c(c1)[nH]c1ccc(Br)cc12.[I-] | < 3.64
Brc1ccc2[nH]c3c[n+](Cc4ccc5ccccc5c4)ccc3c2c1 | 4.75
COC(=O)CCC[n+]1ccc2c(c1)[nH]c1ccc(Cl)cc12 | 3.93
CC[n+]1ccc2c(c1)[nH]c1ccc(Cl)cc12.[I-] | 3.60
C=CC[n+]1ccc2c(c1)[nH]c1ccc(Br)cc12.[Br-] | 4.70
Brc1cccc2c1[nH]c1c[n+](Cc3ccccc3)ccc12 | 4.18
C=CC[n+]1ccc2c(c1)[nH]c1c(Br)cccc12 | 3.91
CC[n+]1ccc2c(c1)[nH]c1ccc(Br)cc12.[I-] | < 3.65
COC(=O)CCC[n+]1ccc2c(c1)[nH]c1ccc(Br)cc12 | < 3.69
